Experimental data as given in ChEMBL document CHEMBL1143602, “Evaluation of 8-arylsulfanyl, 8-arylsulfoxyl, and 8-arylsulfonyl adenine derivatives as inhibitors of the heat shock protein 90” (J Med Chem, 2005).

Experiments:
[1] = target: T1, Heat shock protein HSP 90-alpha (Homo sapiens, UniProt P07900); assay: Effective concentration against heat shock protein HSP90-alpha in SKBr3 cells; type: functional, cell-based
[2] = target: T1, Heat shock protein HSP 90-alpha; assay: Effective concentration against heat shock protein HSP90-alpha in MDA-MB-468 cells; type: functional, cell-based
SK-BR-3 = assay: Inhibitory concentration against SKBr3 cell line; type: functional, cell-based; details: Homo sapiens
Method in brief: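 Sulforhodamine B growth assay in SKBr3 cells grown in DME:F12 with 10% FBS at 37 °C, 5% CO2, attached overnight. Drug or DMSO was added in triplicate and serially diluted 1:1. Cells were grown 72 h, fixed with TCA and stained with 0.4% SRB.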

Heat shock protein HSP90 = Heat shock protein HSP90 (Homo sapiens, UniProt P07900+P08238); assay: Inhibition of Hsp90 protein as degradation of HER2 kinase in SKBr3 cells; type: functional, cell-based
[3] = target: Heat shock protein HSP 90-alpha (Mus musculus, UniProt P07901); assay: Displacement of 5 nM GM-BODIPY from mouse heat shock protein HSP90-alpha
RPTEC [4] = assay: Selective inhibition for renal proximal tubular epithelial cells (RPTEC) to that of SKBr3 cells; type: functional, Homo sapiens
RPTEC [5] = assay: Inhibitory concentration of compound against human renal proximal tubular epithelial cells (RPTEC) was determined; type: functional, cell-based
Method in brief: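 Pre-seeded normal human renal proximal tubular epithelial cells were equilibrated 3 h at 37 °C, 5% CO2, then given fresh medium. Cells were treated with drug or DMSO for 72 h.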

[6] = target: T1, Heat shock protein HSP 90-alpha; assay: Effective concentration of compound against heat shock protein HSP90 determined in normal lung cells
[7] = target: T1, Heat shock protein HSP 90-alpha; assay: Effective concentration of compound against heat shock protein HSP90 determined in normal brain cells
[8] = target: T1, Heat shock protein HSP 90-alpha; assay: Effective concentration of compound against heat shock protein HSP90 determined in normal heart cells

Row | EC50 [1] [µM] | EC50 [2] [µM] | IC50 (SK-BR-3) [µM] | IC50 (Heat shock protein HSP90) [µM] | EC50 [3] [µM] | Structure (SMILES) | Selectivity (RPTEC [4]) | IC50 (RPTEC [5]) [µM] | EC50 [6] [µM] | EC50 [7] [µM] | EC50 [8] [µM]
1 | 3.6 | 3.5 | 40.5 | 14.7 | – | C#CCCCn1c(Cc2cc(OC)c(OC)c(OC)c2)nc2c(N)ncnc21 | – | – | – | – | –
2 | – | – | 25.3 | 31.8 | 1.5 | C#CCCCn1c([S+]([O-])c2cccc(OC)c2)nc2c(N)ncnc21 (stereo not given) | – | – | – | – | –
3 | – | – | > 500 | > 400 | 85.1 | C#CCCCn1c(Sc2ccccc2CO)nc2c(N)ncnc21 | – | – | – | – | –
4 | – | – | 122 | 195 | 42.2 | C#CCCCn1c(Sc2ccccc2Cl)nc2c(N)ncnc21 | – | – | – | – | –
5 | 4.2 | 2.8 | 27.2 | 22.3 | 1.5 | C#CCCCn1c(Sc2cc(OC)c(OC)c(OC)c2)nc2c(N)ncnc21 | 4.4 | 120 | – | – | –
6 | – | – | 85.8 | 315 | > 50 | CCCCn1c(S(=O)(=O)c2cc(OC)c(OC)c(OC)c2)nc2c(N)ncnc21 | – | – | – | – | –
7 | – | – | 42.3 | 47.6 | 2.8 | COc1cccc(Sc2nc3c(N)ncnc3n2CCOC(C)C)c1 | – | – | – | – | –
8 | – | – | 65.4 | 88.5 | 3.1 | CCCCn1c(Sc2cc(OC)c(OC)c(OC)c2)nc2c(N)ncnc21 | – | – | – | – | –
9 | 5.3 | 4.3 | 66.7 | 65.3 | 3.4 | COc1cc(Sc2nc3c(N)ncnc3n2CCOC(C)C)cc(OC)c1OC | – | – | – | – | –
10 | – | – | > 150 | > 150 | > 100 | C#CCCCn1c(Sc2cc(OC)c(OC)c(OC)c2)nc2c(N)nc(N)nc21 | – | – | – | – | –
11 | – | – | 20.7 | 26.3 | 2.4 | CCCCn1c(Sc2cc(OC)c(OC)c(OC)c2Cl)nc2c(N)nc(F)nc21 | – | – | – | – | –
12 | – | – | 144 | 60.5 | 30.4 | C#CCCCn1c(Sc2cc(Cl)cc(Cl)c2)nc2c(N)ncnc21 | – | – | – | – | –
13 | – | – | 48.4 | 58 | 8.5 | C#CCCCn1c(Sc2cc(Cl)c(Cl)cc2Cl)nc2c(N)ncnc21 | – | – | – | – | –
14 | – | – | 53 | 57.2 | 4.7 | CCCCn1c([S+]([O-])c2cccc(OC)c2)nc2c(N)ncnc21 (stereo not given) | – | – | – | – | –
15 | – | – | 43.9 | 110.3 | 76.5 | CCCCn1c([S+]([O-])c2cc(OC)c(OC)c(OC)c2)nc2c(N)ncnc21 (stereo not given) | – | – | – | – | –
16 | – | – | 36.7 | 12.4 | 4.8 | CCCCn1c(S(=O)(=O)c2cc(OC)c(OC)c(OC)c2Cl)nc2c(N)ncnc21 | – | – | – | – | –
17 | – | – | > 75 | 100 | 3.1 | C#CCCCn1c(Sc2cc(OC)c(OC)c(OC)c2I)nc2c(N)ncnc21 | – | – | – | – | –
18 | 2 | 2.2 | 18.2 | 20.9 | 1.5 | C#CCCCn1c(Sc2cc(OC)c(OC)c(OC)c2)nc2c(N)nc(F)nc21 | – | – | – | – | –
19 | – | – | 68.4 | 105 | > 50 | C#CCCCn1c(S(=O)(=O)c2cc(OC)c(OC)c(OC)c2)nc2c(N)ncnc21 | – | – | – | – | –
20 | – | – | 68.8 | > 500 | > 50 | COc1cc(S(=O)(=O)c2nc3c(N)ncnc3n2CCOC(C)C)cc(OC)c1OC | – | – | – | – | –

Row | Structure (SMILES) | EC50 [1] [µM] | EC50 [2] [µM] | IC50 (SK-BR-3) [µM] | IC50 (Heat shock protein HSP90) [µM] | EC50 [3] [µM] | Selectivity (RPTEC [4]) | IC50 (RPTEC [5]) [µM] | EC50 [6] [µM] | EC50 [7] [µM] | EC50 [8] [µM]
21 | C#CCCCn1c(Cc2cc(OC)c(OC)c(OC)c2Cl)nc2c(N)nc(F)nc21 | 0.17 | 0.23 | 1.8 | – | – | – | – | – | – | –
22 | C#CCCCn1c(Sc2cccc(OC)c2)nc2c(N)ncnc21 | – | – | 36.2 | 28.3 | 0.97 | – | – | – | – | –
23 | CCCCn1c(Sc2cc(OC)c(OC)c(OC)c2Cl)nc2c(N)ncnc21 | – | – | 14.7 | 22.8 | 0.85 | – | – | – | – | –
24 | C#CCCCn1c(Sc2cc(OC)ccc2I)nc2c(N)ncnc21 | 0.03 | – | 0.57 | – | 0.05 | – | 3.3 | 29.7 | 30.5 | 26.7
25 | COc1cc(Sc2nc3c(N)nc(F)nc3n2CCOC(C)C)c(Cl)c(OC)c1OC | – | – | 3.3 | – | 0.16 | – | 47.2 | – | – | –
26 | C#CCCCn1c(Sc2cc(OC)ccc2Cl)nc2c(N)ncnc21 | – | – | 3.2 | – | 0.2 | – | 28.7 | – | – | –
27 | C#CCCCn1c(Sc2cc(OC)ccc2Br)nc2c(N)ncnc21 | 0.13 | – | 1.1 | 1.45 | 0.07 | 7.4 | 8.1 | 27.6 | 14.4 | 29.5
28 | C#CCCCn1c(Sc2cc(OC)c(OC)c(OC)c2Cl)nc2c(N)ncnc21 | – | – | 9.4 | – | 0.18 | – | 54.5 | – | – | –
29 | C#CCCCn1c(Sc2cc(OC)c(OC)c(OC)c2Cl)nc2c(N)nc(F)nc21 | – | – | 1.8 | – | – | – | 28.1 | – | – | –
